RGS4 inh: human RGS4 inhibition; P49798; HEK293 M3R/RGS4 inducible, Fluo-4 calcium flux; stronger effect = higher value; triggered by carbachol at its EC20; B-score at 10 µM; 0.45% of 310,000 active; AID 463165;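 active = B-score, a plate-corrected calcium signal, over three deviations above library mean, with baseline fluorescence within five deviations of library mean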;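 note: RGS4 expression induced by doxycycline in cells with stable M3 receptor; B-score is computed from the integrated fluorescence ratio over baseline after carbachol; higher B-score means a larger calcium signal and so more RGS4 inhibition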
Target sequence (P49798 whole entry, looked up): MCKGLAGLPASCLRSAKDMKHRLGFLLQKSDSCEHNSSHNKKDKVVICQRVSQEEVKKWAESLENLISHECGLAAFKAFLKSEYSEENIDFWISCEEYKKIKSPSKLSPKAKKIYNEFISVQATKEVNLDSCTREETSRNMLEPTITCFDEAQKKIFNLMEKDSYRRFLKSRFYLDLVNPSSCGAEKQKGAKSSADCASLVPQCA
MrgX1 antag: antagonists of human MrgX1 receptor | MRGX1-HEK293 calcium flux, Fluo-4, BAM8-22 antagonism; stronger effect = lower value | Q96LB2 | B-score at 10 µM | 1.3% of 310,000 active;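 active = calcium-response B-score plate-corrected more than 3 library SD below zero, starting fluorescence within 5 deviations, no agonist response on first addition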;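 note: peak minus trough fluorescence over baseline after final BAM8-22 challenge near maximal dose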
Target sequence (Q96LB2 whole entry, looked up): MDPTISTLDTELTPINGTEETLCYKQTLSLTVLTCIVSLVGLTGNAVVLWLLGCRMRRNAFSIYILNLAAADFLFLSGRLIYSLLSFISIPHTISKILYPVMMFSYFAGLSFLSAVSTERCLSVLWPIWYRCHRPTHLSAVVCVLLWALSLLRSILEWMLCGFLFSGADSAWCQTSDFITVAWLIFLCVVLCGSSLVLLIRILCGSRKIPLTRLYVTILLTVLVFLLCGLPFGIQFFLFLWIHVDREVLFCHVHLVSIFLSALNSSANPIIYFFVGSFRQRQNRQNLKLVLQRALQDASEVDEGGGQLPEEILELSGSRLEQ
MrgX1 agonist: human MrgX1 receptor agonism, primary screen. Q96LB2. MrgX1-HEK293 cells, Fluo-4 calcium fluorescence, agonist mode; stronger effect = higher value. B-score at 10 µM. 0.44% of 310,000 active. AID 588627;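 active = calcium response B-score plate-corrected fluorescence ratio at least 3 library SD, with starting fluorescence B-score inside 5 SD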
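times = overnight plating, then 30 min 37 °C plus 30 min room-temperature dye loading | assay system = stable human MrgX1 HEK293 cell line | input = fifteen thousand cells per well | signal = kinetic calcium dye fluorescence, Fluo-4 NW | dosing = compound delivered in addition one of three | read-out = B-scored fluorescence response ratio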
RGS4 pot: potentiators or activators of RGS4. HEK293 M3R/inducible RGS4, carbachol calcium flux Fluo4; stronger effect = lower value. AID 463111. B-score at 10 µM. 0.92% of 310,000 active;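 active = B-score of the integrated calcium signal more than 4 SD below the library mean, with starting fluorescence not abnormally high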;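 note: negative B-score means reduced calcium response which marks RGS4 activation or potentiation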
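Assay system: HEK293 FlpIn-TREx cells, stable M3R, doxycycline-inducible RGS4 / Probe or stimulus: carbachol, ECmax concentration / Times: overnight RGS4 induction, 30 min dye load 37 °C, 20 min compound RT / Signal: kinetic calcium fluorescence imaging with Fluo4-AM dye, 2 µM / Measure: Agonist-evoked peak-minus-minimum fluorescence over baseline, integrated ratio, B score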
MrgX1 allo act: human MrgX1 positive allosteric modulation, primary screen; B-score at 10 µM; Q96LB2; 0.63% of 310,000 active; MrgX1-HEK293, Fluo-4 calcium flux, FDSS; stronger effect = higher value;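 active = plate-corrected calcium response at least 3 library SD above typical, normal starting fluorescence, not activating the receptor alone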;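 note: compound read alongside a low EC10 to EC30 dose of BAM8-22 agonist; peak minus trough fluorescence over baseline measured at the second addition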
MrgX1 ag confirm: reconfirmed activator of human MrgX1 receptor signaling; shares compounds with MrgX1 agonist; MrgX1-HEK293, Fluo-4 calcium fluorescence, FDSS; activation, % at 10 µM; 78% of 600 active; AID 602412;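 active = calcium signal rise, corrected for plate position, at least 3 library SD high, with starting brightness within 5 such deviations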; note: reference of the scale not given here
HEK293 Ca flux: counter-screen for MrgX1 antagonists: effect in parental HEK293 cells. 2% of 4,000 active. fluorescence ratio F(max-min)/F0 at 10 µM. AID 624111. Fluo-4 calcium fluorescence, FDSS. shares compounds with MrgX1 antag;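 active = duplicate-averaged calcium fluorescence ratio at least three times the standard deviation of buffer wells, a nonspecific response in parental cells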
HEK293 Ca counter: activity in parental HEK293 cells without MrgX1; shares compounds with MrgX1 antag; parental HEK293 calcium flux, Fluo-4 fluorescence ratio; stronger effect = higher value; fluorescence ratio F(max-min)/F0 at 10 µM; 0.4% of 4,000 active;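 active = calcium fluorescence ratio, averaged over duplicates, at least 3 SD of the buffer-well ratio, meaning a nonspecific response in receptor-free cells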;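 note: untransfected parental HEK293 lacking MrgX1 used as counterscreen for MrgX1 allosteric activators; fluorescence change taken during the second addition on a kinetic imager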
HEK293 Ca cntr2: MrgX1 activator counter-screen hit in parental HEK293 cells; shares compounds with MrgX1 antag; Fluo-4 calcium fluorescence (FDSS); stronger effect = higher value; fluorescence ratio F(max-min)/F0 at 10 µM; 8.7% of 4,000 active; AID 624115;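 active = calcium fluorescence ratio at least three times the spread of buffer wells, meaning a non-specific response in parental cells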
The depositor's hits bear a star; i = inactive; nt = not tested or not shown. Shown are actives, neighbours in structure and some others; about 3.5% of the full set was active somewhere.

SMILES	RGS4 inh	MrgX1 antag	MrgX1 agonist	RGS4 pot	MrgX1 allo act	MrgX1 ag confirm	HEK293 Ca flux	HEK293 Ca counter	HEK293 Ca cntr2
O=C(CSc1nnc(CNC(=O)c2ccc(F)cc2)o1)NCc1ccccc1Cl	i	i	i	i	i	nt	nt	nt	nt
CCCCNC(=S)Nc1cccc(C(C)=O)c1	i	i	i	i	i	nt	nt	nt	nt
Cc1nn2c(NCc3ccccn3)cc(C(C)C)nc2c1-c1ccccc1	i	i	i	i	i	nt	nt	nt	nt
CCOC(=O)c1c(CC(C)C)csc1NC(=O)c1ccccc1C(=O)O	i	i	37*	i	i	220%*	i	i	i
Cc1cc(/C=C(\C#N)C(=O)N2CCCCC2)cc(C)c1O	i	i	i	i	i	nt	nt	nt	nt
CCC(CC)c1nc(C#N)c(NCc2ccccc2)o1	i	i	27*	i	i	230%*	i	i	50*
CS(=O)(=O)N1CC2CCCN2c2ccc(C(F)(F)F)cc21 (configuration not stated)	i	i	i	i	i	nt	nt	nt	nt
COCCn1nnnc1C(c1ccccc1OC)N1CCN(c2ccccc2F)CC1 (configuration not stated)	i	i	i	i	i	nt	nt	nt	nt
O=[N+]([O-])c1ccc(-n2nncc2-c2ccccc2)cc1	i	i	i	i	i	nt	nt	nt	nt
CC(=O)Nc1ccc(S(=O)(=O)/N=C2\SCCN2S(=O)(=O)c2ccc(NC(C)=O)cc2)cc1	i	i	41*	i	i	270%*	i	i	i
CC(=Nc1cccc(O)c1)c1sc2ccccc2c1O	i	i	28*	i	i	144%*	i	i	i
O=C(CN1CCCCC1)NNC(=O)c1cccc(Br)c1	i	i	i	i	i	nt	nt	nt	nt
Cc1nn(C)c(C)c1CN(Cc1nc(-c2ccc(F)cc2F)oc1C)C1CC1	i	i	56*	i	i	254%*	i	i	49*
Cc1[nH]n(-c2ccccc2)c(=O)c1Sc1ccc(Cl)cc1	i	i	i	i	i	nt	nt	nt	nt
CCOC(=O)C1=C(CN2CCC(C)CC2)NC(=O)NC1c1ccc(Cl)cc1 (configuration not stated)	i	i	39*	i	i	195%*	i	i	i
OCCn1nc(-c2ccccc2)cc1-c1ccccc1	i	i	32*	i	i	i	i	i	i
S=c1[nH]nc(-c2ccncc2)n1/N=C/C=C/c1ccco1	i	i	i	i	i	nt	nt	nt	nt
O=C(Nc1cccnc1)c1cccc(S(=O)(=O)N2CCc3ccccc32)c1	i	i	i	i	i	nt	nt	nt	nt
Cc1ccc(OCC(=O)NNC(=S)NC(=O)C(C)(C)C)c(Br)c1	i	i	66*	i	i	508%*	i	i	97*
Cc1cccc(CNC(=O)Cn2ccc3cc(S(=O)(=O)N4CCCCCC4)ccc32)c1	i	i	i	i	i	nt	nt	nt	nt
COc1cc(C(=O)N/N=C/c2ccc3c(c2)c2ccccc2n3C)ccc1O	i	i	i	i	i	nt	nt	nt	nt
Cc1cc(=O)[nH]c(Nc2ccccc2C)n1	i	i	i	i	i	nt	nt	nt	nt
COc1ccc(Cl)cc1NC(=O)CSc1nnc(Cc2ccc(C)cc2)c(=O)[nH]1	i	i	36*	i	i	160%*	i	i	i
CCOc1ccc(Br)cc1S(=O)(=O)Nc1ncn[nH]1	i	i	32*	i	i	i	i	i	i
Cc1onc(-c2ccccc2)c1C(=O)NNC(=S)NC(=O)c1ccc(Cl)cc1Cl	i	i	180*	i	i	714%*	i	i	115*
SMILES	RGS4 inh	MrgX1 antag	MrgX1 agonist	RGS4 pot	MrgX1 allo act	MrgX1 ag confirm	HEK293 Ca flux	HEK293 Ca counter	HEK293 Ca cntr2
CCOC(=O)c1ccc2c(c1)N(CC#N)C(=O)C(C)(C)O2	i	i	50*	i	i	109%*	i	i	46*
O=C(Nc1ccc(Br)cc1Cl)c1ccc2c(=O)n3c(nc2c1)CCC3	i	i	55*	i	i	468%*	i	i	102*
Cc1cc(-c2nn(-c3ccccc3F)cc2CN2CCN(c3ccncc3)CC2)c(C)s1	i	i	56*	i	i	268%*	i	i	i
O=[N+]([O-])c1ccccc1COc1ccc(Cl)c2cccnc12	i	i	i	i	i	nt	nt	nt	nt
CN(C)C=Nc1nonc1-c1ccccc1	i	i	i	i	i	nt	nt	nt	nt
CCOC(=O)CC(=O)CSc1nc2ccc(C)cc2cc1C#N	nt	i	54*	nt	i	367%*	i	i	75*
CN(C)CC[C@@H](c1ccc(Br)cc1)c1ccccn1	i	i	i	i	i	nt	nt	nt	nt
CCc1ccc(C(=O)COC(=O)C2CCN(c3ccc(C(F)(F)F)cn3)CC2)cc1	i	i	i	i	i	nt	nt	nt	nt
O=C(CCC1CCCC1)c1c(O)c2ccccc2oc1=O	i	i	87*	i	i	564%*	i	i	111*
COc1cc(/C=C2\COC/C(=C\c3ccc(O)c(OC)c3)C2=O)ccc1O	i	i	i	i	i	nt	nt	nt	nt
O=S(=O)(Nc1cccc(-c2ccc3nncn3n2)c1)c1cc(F)ccc1F	i	i	45*	i	i	204%*	i	i	i
COc1cccc(NC(=O)c2ccc(C(=O)c3ccccc3)o2)c1	i	i	i	i	i	nt	nt	nt	nt
CCCCCOc1ccc(OC(=O)c2ccncc2)cc1	i	i	i	i	i	nt	nt	nt	nt
O=C(O)c1cccc(NC(=O)c2ccc3c(c2)C(=O)N(C2CCCCC2)C3=O)c1	i	i	i	i	i	nt	nt	nt	nt
O=C1/C(=C/c2ccccc2)Nc2ccccc21	i	i	128*	i	i	i	0.41*	i	224*

Source: PubChem
